Measurements as given in the EternaBench riboswitch data.

System: MS2 coat protein
Assay: apparent Kd, MS2 coat protein; higher = weaker binding; RNA-MaP array; FMN 200 µM where present
How it was run: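 Designs were transcribed by stalled E. coli RNA polymerase on Illumina sequencing-chip clusters. They were titrated with SNAP-549-labelled MS2 coat protein from 0.7 or 1.5 nM, doubling to 3 µM, without and then with constant ligand. Buffer: 100 mM Tris-HCl pH 7.5, 80 mM KCl, 4 mM MgCl2, BSA, DTT, yeast tRNA, Tween-20. Green signal was normalised to red-channel RNA signal and control-cluster median Fmax. Apparent Kd is the median of filtered per-cluster binding-curve fits.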

[1] = designed as: ON switch for flavin mononucleotide, no ligand
[2] = ligand present: flavin mononucleotide, designed as: ON switch for flavin mononucleotide
[3] = designed as: OFF switch for flavin mononucleotide, no ligand
[4] = ligand present: flavin mononucleotide, designed as: OFF switch for flavin mononucleotide

Sequence | apparent Kd [1] | apparent Kd [2] | apparent Kd [3] | apparent Kd [4]
AACGGGUGGGUAGGAUAUGGCUAUGUCUCAUUGCUAGAAGGACCAGCUGCUACAUGAGGAUCACCCAUGUCGUAGUGCACCCAG | 421 nM | 33.5 nM |  | 
AACGGUGGGUAGGAUAUCCGGUUCUAGUUGCCAGGAGAAGGGCCCACAUGAGGAUCACCCAUGUGGGUGGGCUC |  |  | 47.7 nM | 26.1 nM
AACUGACGACGUCAGUUGCGUAGGCAGGAUAUACAUGAGGAUCACCCAUGUGCAUGAUGCUACGAGUAGAAGGGCCGAGGCGAU |  |  | 6.15 nM | 11.2 nM
AACUGCUGCGUUGUGAUUUCUCCACAUGAGGAUCACCCAUGUCAGGAUAUCUUACCUAGCGGACAAGAGAAGGGACAUGACGGU |  |  | 348 nM | 129 nM
AACUGGUGUGAGAAGGGACGUAUCUCCAUGAGGGCAGGGCUAUUAGAGAAGUCAGGAUAUCACAUGAGGAUCACCCAUGUGACG |  |  | 8.33 nM | 9.02 nM
AAGAAACAUGAGGAUCACCCAUGUAAAUAAAUCUCAGGAUAUCGUACAUGGAAGAUCUAACGAGAAGGGAGAAGAA | 137 nM | 140 nM |  | 
AAGAAACAUGAGGAUCACCCAUGUAAGAUAAACACAGGAUAUGCGAAUAAAAUAAAUAAAGCAGAAGGGUGAAGAA |  | 16.7 nM |  | 
AAGAAACAUGAGGAUCACCCAUGUAGAAAUAUGGGAGGAUAUACGAGGACGAAAGUCAAAGUAGAAGGCCUAAGAA | 56.9 nM | 27.4 nM |  | 
AAGAAACAUGAGGAUCACCCAUGUCGAGAGAGACGAGGAUAUCUGAAUCGAUUAGAUUACGGAGAAGGCGUGAAAA | 29.4 nM | 23.4 nM |  | 
AAGAAACAUGAGGAUCACCCAUGUGAGAAUAUGGGAGGAUAUACAAGGACGUAAGUCAAGGUAGAAGGCCUAAGAA | 171 nM | 29.7 nM |  | 
AAGAAACAUGAGGAUCACCCAUGUGAGGAUAUGAGCAAGAAAAGAAAAGAAAGAAGAAUCAGAAGGCACAAAGG |  |  | 39.6 nM | 75.7 nM
AAGAAACAUGAGGAUCACCCAUGUGUAAAUAUGGGAGGAUAUACAAGGACGUAAGUCAAGGUAGAAGGCCUAAGAA | 172 nM | 32.7 nM |  | 
AAGAAGUCAGGAUAUCGUUAAUUUAGUUGUUUGUAUUAGUUCGAGAAGGGACAUGAGGAUCACCCAUGUAAGAA |  |  | 35.2 nM | 42.7 nM
AAGAAGUGAGGAUAUACAUGAACGAAAAAAAAAAAGAGCAUGUAGAAGGCACAUGAGGAUCACCCAUGUCAAAA |  |  | 28.5 nM | 27.3 nM
AAGAAGUGAGGAUAUACGCGAACAAAAAAAAAAAAGAAAGCGUAGAAGGCACAUGAGGAUCACCCAUGUCCAAA |  |  | 27.2 nM | 36.3 nM
AAGAAGUGAGGAUAUGCAGUGGCCUGUAGACGCAAGCACUUGUAGAAGGCACAUGAGGAUCACCCAUGUUUAAA |  |  | 35 nM | 32.8 nM
AAGACAAAUGUAGGAUAUGCGUGGCGAAGCUAUGCAGAAGGACAUGAGGAUCACCCAUGUCUUAGCGUCUGCGUACAGAUGCUA |  |  | 16.7 nM | 20.9 nM
AAGAGGCGAGGAUAUACAUGAGGAUCACCCAUGUAAUCCGGAUAAGGAAGCAUGUCGUGUAGAAGGUGCCAUGA |  |  | 20.7 nM | 19.2 nM
AAGAGUAGAGGAUAUACGAAAAAAGAGUCGAAAGACUCGGGACAUGAGGAUCACCCAUGUAGAAGGCUACUCAA |  |  | 25.4 nM | 120 nM
AAGAUGCGGGUAGGAUAUGGAGAGAAAGAAAGACCAGAAGGAUUGGUCACACAACAUGAGGAUCACCCAUGUGUGUGUUGCGAA |  |  | 14.1 nM | 11.9 nM
AAGAUGUAAGGAUAUGCUGCUCGUCACUUGCGUGAUGAGUAGCAGAAGGUACAUGAGGAUCACCCAUGUAAAGA |  |  | 30.4 nM | 43.3 nM
AAGAUGUUAGGAUAUGCUGCUCGUCACAAAAGUGAUGAGUAGCAGAAGGAACAUGAGGAUCACCCAUGUAAAGA |  |  | 31 nM | 55.3 nM

Sequence | apparent Kd [1] | apparent Kd [2] | apparent Kd [3] | apparent Kd [4]
AAGCGAAAGCUAAAAUAUCUAUCAGAGGAUAUUUAUGAUACAUGAGGAUCACCCAUGUGACACUGGGAGAAGGCUGAUAGAUAA | 19.2 nM | 7.5 nM |  | 
AAGCGACGAGGAUAUCGGUGGCUGAACAUGAGGAUCACCCAUGUGAACCGAUGGCAGUGUCGAGAAGGUGUUGAGU |  |  | 13.9 nM | 16.1 nM
AAGGACAGAGGAUAUACAUAGAUACAGAUUCAUGUAGAACUACAUGAGGAUCACCCAUGUAGAAGGCUGUCCUA |  |  | 30.7 nM | 285 nM
AAGGAUAGAGGAUAUACAUAGAUACAGAUUCAUGUAAUCCUACAUGAGGAUCACCCAUGUAGAAGGCUAUCCUA |  |  | 15.8 nM | 58.3 nM
AAGGAUAGAGGAUAUACGUAGAUACAGAUUCAUGUAGAACUACAUGAGGAUCACCCAUGUAGAAGGCUAUCCUA |  |  | 28.8 nM | 299 nM
AAGGGACAUGAGGAUCACCCAUGUGAGGAUAUAUAAAUGUACCCGAUGGGAGUACACAAUAGAAGGCGCGGCUA |  |  | 40.7 nM | 32.8 nM
AAGGUGUUAGGAUAUCGGAGUUUGAGGCAGACGGGAAUUUUCGAGAAGGAACAUGAGGAUCACCCAUGUAGUAU |  |  | 24.1 nM | 24.8 nM
AAGUAGAUCCGAGGAUAUACAAUCUGGAAACGGUACAUGAGGAUCACCCAUGUAGAAGGCGGAUCUACAGGUACUAAAGUACCA |  |  | 7.4 nM | 16.4 nM
AAGUAUAAGGGCAUUAAACAUGAGGAUCACCCAUGUACAAUAGAGGAUAUGCAUUUUGGUUUAGAGUAGAAGGUUAGAGAAAAU |  |  | 28.2 nM | 33.5 nM
AAGUAUAGAGGAUAUAGUGAGUACUACAUGAGGAUCACCCAUGUUCUUCAAAGCGUAUUUCUAGAAGGCUAAUGAA |  |  | 50 nM | 114 nM
AAGUCAGCAGGAUAUGCGAUGUUGGGCUAGAUAGCGUGACCACAUGAGGAUCACCCAUGUAGAAGGGCUGGCUA |  |  | 37.4 nM | 43.7 nM
AAUAAACAUGAGGAUCACCCAUGUCAGGAUAUCCUAAAUAAAAAAAUAUAAAGAAGAAGGAGAAGGGACUAAAA |  |  | 111 nM | 120 nM
AAUAACAGAGGAUAUACUAUUUUAUGUGUUUAUUGUUUUGAACAUGAGGAUCACCCAUGUAGAAGGCUGAAUAA |  |  | 24.6 nM | 26.1 nM
AAUAACAGAGGAUAUACUAUUUUAUGUGUUUGUUGUUUUGAACAUGAGGAUCACCCAUGUAGAAGGCUGAGUAA |  |  | 27.9 nM | 30.3 nM
AAUAACAGAGGAUAUACUAUUUUAUGUGUUUGUUGUUUUGAACAUGAGGAUCACCCAUGUAGAAGGCUGAUUAA |  |  | 40.5 nM | 47 nM
AAUAACAGAGGAUAUACUGUUUUAUGUGUUUGUUAUUUUAAACAUGAGGAUCACCCAUGUAGAAGGCUGAAUGA |  |  | 21.5 nM | 24.5 nM
AAUAACAGAGGAUAUACUGUUUUAUGUGUUUGUUAUUUUGAACAUGAGGAUCACCCAUGUAGAAGGCUGAUUAA |  |  | 41.2 nM | 38.2 nM
AAUAACAGAGGAUAUACUGUUUUAUGUGUUUGUUGUUUUAAACAUGAGGAUCACCCAUGUAGAAGGCUGAAUAA |  |  | 19.3 nM | 20.3 nM
AAUAACAGAGGAUAUACUGUUUUAUGUGUUUGUUGUUUUAAACAUGAGGAUCACCCAUGUAGAAGGCUGAAUGA |  |  | 26.5 nM | 25.2 nM
AAUAAUUAGUAAGGAUAUACUAGCGAUUAGCUUGUAGAAGGUACAGUCUUAUGUAUAACAUGUUAACAUGAGGAUCACCCAUGU | 68.9 nM | 29.3 nM |  | 
AAUACAUGAGGAUCACCCAUGUUAUGUUCAAACAAUAUGAGUGAGGAUAUACUGAGUUAGUUAUGGUAGAAGGCACUGGGUUCA | 56.3 nM | 36.2 nM |  | 
